According to article PMC5741288 (Pain Reports, 2016):

Test system: dermal blood flow (flare)
Test: Topical capsaicin alone, flare response in anesthetized rats
Type: in vivo, Sprague Dawley rats
Summary of the method: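 Isoflurane-anaesthetised rats had clipped lower abdominal skin and an O-ring placed by a preliminary Doppler image. Capsaicin (0.1–3 mg) or vehicle (30% ethanol, Tween, sterile water) was pipetted into the ring. Dermal blood flow was scanned by laser Doppler imager every 15 min for 120 min. Change from baseline flux was computed every 15 min.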

Q: For `COc1cc(CNC(=O)CCCC/C=C/C(C)C)ccc1O` [Capsaicin], which Flare response (0.1 mg topical) is on record?
A: Its Flare response is “did not produce any increase in flare”.

Q: What about the Flare response (0.3 mg topical, peaked 30 minutes after application) of the same molecule?
A: Its Flare response is “transient increase in flare”.

Q: What about the Flare response (1 mg topical, larger concentrations did not increase flare further) of the same molecule?
A: The Flare response was “greatest amount of flare”.
